The text below walks through data of PubChem BioAssay AID623885 (Vanderbilt Specialized Chemistry Center, 2012).

The structures appear in SMILES notation. The source made the active and inactive calls.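 Rule for the calls: active = mean half-maximal effective concentration under 30 µM; inactive = the rest.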

Metabotropic glutamate receptor 3 (Rattus norvegicus), sequence (P31422 whole entry, looked up): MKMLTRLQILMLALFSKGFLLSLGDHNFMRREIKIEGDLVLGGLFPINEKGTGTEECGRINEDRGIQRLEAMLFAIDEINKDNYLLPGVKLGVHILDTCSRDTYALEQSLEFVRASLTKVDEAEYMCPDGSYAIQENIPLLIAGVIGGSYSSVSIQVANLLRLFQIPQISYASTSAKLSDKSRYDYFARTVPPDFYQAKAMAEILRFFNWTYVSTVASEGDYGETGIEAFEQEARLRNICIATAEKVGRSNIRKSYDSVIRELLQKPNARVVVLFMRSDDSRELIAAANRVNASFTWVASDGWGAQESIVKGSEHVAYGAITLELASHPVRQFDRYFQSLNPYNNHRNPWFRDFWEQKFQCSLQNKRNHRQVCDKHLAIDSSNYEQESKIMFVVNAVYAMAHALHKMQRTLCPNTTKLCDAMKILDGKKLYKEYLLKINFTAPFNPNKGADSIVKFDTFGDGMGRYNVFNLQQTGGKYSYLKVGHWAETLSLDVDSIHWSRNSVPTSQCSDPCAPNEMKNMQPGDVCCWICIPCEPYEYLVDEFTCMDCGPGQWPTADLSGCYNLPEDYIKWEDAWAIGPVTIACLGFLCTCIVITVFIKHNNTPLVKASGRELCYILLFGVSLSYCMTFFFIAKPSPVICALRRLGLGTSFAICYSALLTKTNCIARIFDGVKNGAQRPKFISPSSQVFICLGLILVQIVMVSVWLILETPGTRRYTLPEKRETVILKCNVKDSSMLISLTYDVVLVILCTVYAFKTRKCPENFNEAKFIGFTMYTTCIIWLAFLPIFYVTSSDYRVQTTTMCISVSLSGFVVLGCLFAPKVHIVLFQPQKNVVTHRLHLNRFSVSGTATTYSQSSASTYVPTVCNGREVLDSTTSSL

The assay has as its target Metabotropic glutamate receptor 3 (Rattus norvegicus) (UniProt P31422). The assay can be described thus: rat mGlu3 negative modulators or antagonists, dose response, thallium flux, HEK/GIRK cells (AID 623885). The note with it: HEK293 GIRK rat mGlu3, thallium flux fluorescence; at 30 µM (top of the series). In outline:
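System: HEK cells stably co-expressing GIRK channels, M4 muscarinic receptor, rat mGlu3 / Medium: HEPES-buffered HBSS / Incubation: dye loading 1 h room temperature, compounds ~2.5 min / Measured by: thallium influx through GIRK, FluoZin-2 AM fluorescence / Probe or stimulus: thallium buffer ± agonist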
On to `COc1ccc(C#Cc2ccc(C(=O)N3CCC(C)(O)CC3)cc2)cc1`, for which the percent of glutamate max response was 5.42.
Turning to `COc1ccc(C#Cc2ccc(C(=O)Nc3ccc(F)cn3)cc2)cc1`, the percent of glutamate max response is 63.9.
Regarding `O=C(c1ccc(C#CC2(O)CCCC2)cc1)N1CCC(O)CC1`, the “percent of glutamate max response” value was “inactive”.
Consider `CC(O)(C#Cc1ccc(C(=O)N2CCC(O)CC2)cc1)c1cccc(F)c1` (stereo unspecified), for which the “percent of glutamate max response” value is “inactive”.
Regarding `O=C(c1ccc(C#Cc2c(C(F)(F)F)cccc2C(F)(F)F)cc1)N1CCC(O)CC1`, the percent of glutamate max response is 54.9.
In the case of `Cn1ccnc1C#Cc1ccc(C(=O)N2CCC(O)CC2)cc1` it was “inactive”; in that of `O=C(c1ccc(C#CCC2CCCCC2)cc1)N1CCC(O)CC1`, 4.33; in that of `CN(C)c1ccc(C#Cc2ccc(C(=O)N3CCC(O)CC3)cc2)cc1`, “inactive”.
For `Cc1ccccc1C#Cc1ccc(C(=O)N2CCC(O)CC2)cc1`, the percent of glutamate max response is 10.8.
`COc1ccc(C#Cc2ccc(C(=O)N3CCC4CCCCC4C3)cc2)cc1` (stereo unspecified): the “percent of glutamate max response” value was “inactive”.
For the compound `O=Cc1ccc(C#Cc2ccc(C(=O)N3CCC(O)CC3)cc2)cc1`, the percent of glutamate max response is 21.8.
As to `CC(=O)OCC#Cc1ccc(C(=O)N2CCC(O)CC2)cc1`, the “percent of glutamate max response” value was “inactive”.
For the compound `COc1ccc(C#Cc2ccc(C(=O)N[C@H](C)C3CC3)cc2)cc1`, the percent of glutamate max response is 69.
With `COc1ccc(C#Cc2ccc(C(=O)NCCCO)cc2)cc1`, the “percent of glutamate max response” value was “inactive”.
For the compound `O=C(c1ccc(C#Cc2ccc(C(F)(F)F)cc2)cc1)N1CCC(O)CC1`, the percent of glutamate max response is 54.2.
With `COc1ccc(C#Cc2ccc(C(=O)NCc3ccc(C(C)(C)C)cc3)cc2)cc1`, the “percent of glutamate max response” value is “inactive”.
`O=C(c1ccc(C#Cc2ccncc2)cc1)N1CCC(O)CC1`: the “percent of glutamate max response” value was “inactive”.
The same measure for `O=C(CN1CCc2cc(C#Cc3ccccc3)ccc2C1=O)NCCN1CCCCC1`: 3.68; for `COc1ccc(C#Cc2ccc(C(=O)N3CCOCC3)cc2)cc1`: 65.1; for `O=C(c1ccc(C#CCOc2ccccc2)cc1)N1CCC(O)CC1`: 37.7.
On to `Cc1ccc(C#Cc2ccc(C(=O)N3CCC(O)CC3)cc2)cc1`, for which the percent of glutamate max response was 33.9.
